{"source": "ChEMBL document CHEMBL1142241", "about": "“Atropisomeric 3-(beta-hydroxyethyl)-4-arylquinolin-2-ones as Maxi-K potassium channel openers” (J Med Chem, 2007)", "key": {"[1]": {"target": "Calcium-activated potassium channel subunit alpha-1 (Homo sapiens) (UniProt Q12791)", "sequence (Q12791 whole entry)": "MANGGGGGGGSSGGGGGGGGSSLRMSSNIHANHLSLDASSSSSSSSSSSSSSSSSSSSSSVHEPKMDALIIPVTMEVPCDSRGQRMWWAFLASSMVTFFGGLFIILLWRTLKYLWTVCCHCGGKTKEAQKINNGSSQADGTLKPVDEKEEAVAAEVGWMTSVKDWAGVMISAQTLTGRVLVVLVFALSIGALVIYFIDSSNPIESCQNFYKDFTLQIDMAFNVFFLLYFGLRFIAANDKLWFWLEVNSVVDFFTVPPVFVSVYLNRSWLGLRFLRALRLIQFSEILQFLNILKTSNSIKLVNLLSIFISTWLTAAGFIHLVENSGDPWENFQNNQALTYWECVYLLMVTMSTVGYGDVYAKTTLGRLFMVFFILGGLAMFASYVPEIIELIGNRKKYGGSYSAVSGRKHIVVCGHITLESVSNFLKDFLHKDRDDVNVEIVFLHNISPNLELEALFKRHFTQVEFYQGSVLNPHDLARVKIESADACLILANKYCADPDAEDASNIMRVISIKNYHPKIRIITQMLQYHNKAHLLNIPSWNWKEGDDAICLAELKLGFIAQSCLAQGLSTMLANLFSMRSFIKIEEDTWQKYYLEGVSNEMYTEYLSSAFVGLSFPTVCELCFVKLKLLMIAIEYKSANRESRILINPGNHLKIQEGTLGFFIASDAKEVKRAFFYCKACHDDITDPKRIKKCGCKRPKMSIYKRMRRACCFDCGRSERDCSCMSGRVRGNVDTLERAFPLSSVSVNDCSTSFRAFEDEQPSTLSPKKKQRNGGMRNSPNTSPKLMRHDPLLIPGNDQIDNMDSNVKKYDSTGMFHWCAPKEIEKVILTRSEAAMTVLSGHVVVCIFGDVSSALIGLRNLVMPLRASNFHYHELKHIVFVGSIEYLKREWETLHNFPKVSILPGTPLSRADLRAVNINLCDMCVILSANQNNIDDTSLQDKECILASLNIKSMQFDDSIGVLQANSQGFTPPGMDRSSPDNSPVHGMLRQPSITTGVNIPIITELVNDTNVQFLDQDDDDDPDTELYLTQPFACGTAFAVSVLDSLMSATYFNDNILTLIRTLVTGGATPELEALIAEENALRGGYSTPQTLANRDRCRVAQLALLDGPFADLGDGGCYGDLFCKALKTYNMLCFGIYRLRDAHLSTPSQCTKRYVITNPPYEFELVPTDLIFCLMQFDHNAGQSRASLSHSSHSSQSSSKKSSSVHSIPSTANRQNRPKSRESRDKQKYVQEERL", "experiment": "Activity at human maxi-K hSlo channel expressed in Xenopus oocytes assessed as increase in maxi k current at 20 uM relative to iberiotoxin", "type": "cell-based", "details": "Oocyte", "method_in_brief": "(§1)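 Xenopus oocytes injected with 50 ng hSlo cRNA, recorded 2–5 days post-injection. Outward K+ currents evoked from a holding potential of -60 mV over -40 to +140 mV in 20 mV depolarizing steps. Compound applied for 5 min in at least 4–5 oocytes, then 100 nM iberiotoxin for 10 min. Values are % IbTX-sensitive current at peak effect, drug-free control = 100%.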"}, "[2]": {"target": "Calcium-activated potassium channel subunit alpha-1 (Homo sapiens) (UniProt Q12791)", "experiment": "Activity at human maxi-K hSlo channel expressed in Xenopus oocytes assessed as increase in maxi k current at 10 uM relative to iberiotoxin", "type": "cell-based", "details": "Oocyte", "method_in_brief": "as §1"}, "Serum": {"test_system": "Serum", "experiment": "Stability in human serum at 1 mM in 37 degC upto 30 hrs", "type": "ADME, cell-free", "details": "1000 µM", "method_in_brief": "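Pooled human serum prewarmed 5 min at 37 °C; test agent added from 0.1 M DMSO stock to final 1 mM in serum with 1% DMSO, held at 37 °C. Racemization followed by supercritical fluid chromatography on a chiral column over 30 h.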"}, "[3]": {"target": "Calcium-activated potassium channel subunit alpha-1 (Homo sapiens) (UniProt Q12791)", "experiment": "Activity at human maxi-K hSlo channel expressed in Xenopus oocytes assessed as increase in maxi k current at 5 uM relative to iberiotoxin", "type": "cell-based", "details": "Oocyte", "method_in_brief": "as §1"}}, "note": "Where “and” joins values, the source holds several entries; their conditions need not be identical. Equal values may be shown once.", "data": [{"compound": "O=c1[nH]c2ccc(C(F)(F)F)cc2c(-c2cc(Cl)ccc2O)c1CCO", "note": "[BMS-223131]", "values": [{"measurement": "Activity", "setting": "[1]", "value": 253, "unit": "%"}, {"measurement": "Activity", "setting": "[2]", "value": "214% and 292% and 259%"}, {"measurement": "Stability", "setting": "Serum", "value": "Stable"}]}, {"compound": "CCCc1cc(Cl)cc(-c2c(CCO)c(=O)n(C)c3ccc(C(F)(F)F)cc23)c1O", "values": [{"measurement": "Activity", "setting": "[2]", "value": 127, "unit": "%"}]}, {"compound": "CC(C)Cc1cc(Cl)cc(-c2c(CCO)c(=O)n(C)c3ccc(C(F)(F)F)cc23)c1O", "values": [{"measurement": "Activity", "setting": "[3]", "value": 96.5, "unit": "%"}]}, {"compound": "Cn1c(=O)c(CCO)c(-c2cc(Cl)cc(CC(O)CO)c2O)c2cc(C(F)(F)F)ccc21", "note": "(stereo not given)", "values": [{"measurement": "Activity", "setting": "[1]", "value": 112, "unit": "%"}]}, {"compound": "Cn1c(=O)c(CCO)c(-c2cc(Cl)cc(CCCO)c2O)c2cc(C(F)(F)F)ccc21", "values": [{"measurement": "Activity", "setting": "[1]", "value": 164, "unit": "%"}]}, {"compound": "Cn1c(=O)c(CCO)c(-c2cc(Cl)ccc2O)c2cc(C(F)(F)F)ccc21", "values": [{"measurement": "Activity", "setting": "[1]", "value": 296, "unit": "%"}, {"measurement": "Activity", "setting": "[2]", "value": "361% and 184% and 257%"}]}, {"compound": "C=C(C)Cc1cc(Cl)cc(-c2c(CCO)c(=O)n(C)c3ccc(C(F)(F)F)cc23)c1O", "values": [{"measurement": "Activity", "setting": "[2]", "value": 114, "unit": "%"}]}]}
